{"source": "ChEMBL document CHEMBL1122809", "about": "“Improved synthesis and antitumor activity of 2-bromo-2'-deoxyadenosine” (1984)", "key": {"L1210 [1]": {"tested_on": "L1210", "assay": "Antitumor activity expressed percentage increase in life span was determined against inoculated L1210 leukemia cells (1*10e6) in mice by 110 mg/kg dosage of compound (qd (x 3), for days 1, 4, 7)", "assay_type": "functional", "details": "Mus musculus", "in_short": "(§1)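 L1210 cells were given intraperitoneally to female mice (~18 g). Freshly prepared drug was injected at 0.01 mL/g, dose per injection, and saline-injected controls were run. The end point was duration of survival. ILS was calculated as percent increase in mean life span over controls. Mice surviving 60 days or more counted as long-term survivors, scored as 60 days.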"}, "L1210 [2]": {"tested_on": "L1210", "assay": "Antitumor activity expressed percentage increase in life span was determined against inoculated L1210 leukemia cells (1*10e5) in mice by 11.3 mg/kg dosage of compound (qd (x 3), for days 1, 4, 7,10,13,16)", "assay_type": "functional", "details": "Mus musculus", "in_short": "as §1"}, "M5076": {"tested_on": "M5076", "assay": "Antitumor activity was evaluated by measuring mean life span in tumor (M5076) inoculated mice at 22.5 mg/kg (qd3hx8),days 1-34", "assay_type": "functional, Mus musculus", "in_short": "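Female mice of about 18 g received subcutaneous M5076 implants matching those used for serial passage. Drug was freshly prepared and injected at 0.01 mL/g every 3 h (×8) on every 3rd day from day 1 to day 34, with the dose stated per injection. Controls received 0.154 M NaCl. Groups held 18 mice (11 in one group). Mean life span was reported as mean ± SD, and tumor volume was also assessed.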"}, "L1210 [3]": {"tested_on": "L1210", "assay": "Antitumor activity expressed as life span was determined against inoculated L1210 leukemia cells (1*10e6) in mice by 30 mg/kg dosage of compound (qd (x 3), for days 1- 7)", "assay_type": "functional, Mus musculus", "in_short": "(§2)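 Female mice (~18 g, housed six per cage) received L1210 cells intraperitoneally on day 0. Drug was made fresh and injected at 0.01 mL/g; the stated dose is per injection. Controls received the same volume of 0.154 M NaCl. Survival was followed, with deaths assigned to tumour by necropsy or to drug toxicity by set criteria. Life span is given as mean ± SD.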"}, "L1210 [4]": {"tested_on": "L1210", "assay": "Antitumor activity expressed as life span was determined against inoculated L1210 leukemia cells (1*10e6) in mice by 180 mg/kg dosage of compound (qd (x 3), for days 1, 4, 7)", "assay_type": "functional, Mus musculus", "in_short": "as §2"}, "L1210 [5]": {"tested_on": "L1210", "assay": "Antitumor activity expressed as life span was determined against inoculated L1210 leukemia cells (1*10e6) in mice by 140 mg/kg dosage of compound (qd (x 3), for days 1, 4, 7)", "assay_type": "functional, Mus musculus", "in_short": "as §2"}, "L1210 [6]": {"tested_on": "L1210", "assay": "Antitumor activity expressed as life span was determined against inoculated L1210 leukemia cells (1*10e5) in mice by 22.5 mg/kg dosage of compound (qd (x 3), for days 1, 4, 7)", "assay_type": "functional, Mus musculus", "in_short": "as §2"}, "L1210 [7]": {"tested_on": "L1210", "assay": "Antitumor activity expressed as life span was determined against inoculated L1210 leukemia cells (1*10e6) in mice by 70 mg/kg dosage of compound (qd (x 3), for days 1, 4, 7)", "assay_type": "functional, Mus musculus", "in_short": "as §2"}, "L1210 [8]": {"tested_on": "L1210", "assay": "Antitumor activity expressed as life span was determined against inoculated L1210 leukemia cells (1*10e5) in mice by 45 mg/kg dosage of compound (qd (x 3), for days 1, 4, 7)", "assay_type": "functional, Mus musculus", "in_short": "as §2"}, "L1210 [9]": {"tested_on": "L1210", "assay": "Antitumor activity expressed percentage increase in life span was determined against inoculated L1210 leukemia cells (1*10e6) in mice by 140 mg/kg dosage of compound (qd (x 3), for days 1, 4, 7)", "assay_type": "functional", "details": "Mus musculus", "in_short": "as §1"}, "L1210 [10]": {"tested_on": "L1210", "assay": "Antitumor activity expressed percentage increase in life span was determined against inoculated L1210 leukemia cells (1*10e5) in mice by 22.5 mg/kg dosage of compound (qd (x 3), for days 1, 4, 7,10,13,16)", "assay_type": "functional", "details": "Mus musculus", "in_short": "as §1"}, "L1210 [11]": {"tested_on": "L1210", "assay": "Antitumor activity expressed as life span was determined against inoculated L1210 leukemia cells (1*10e5) in mice by 17.3 mg/kg dosage of compound (qd (x 3), for days 1,5,9)", "assay_type": "functional, Mus musculus", "in_short": "as §2"}, "L1210 [12]": {"tested_on": "L1210", "assay": "Antitumor activity expressed percentage increase in life span was determined against inoculated L1210 leukemia cells (1*10e6) in mice by 45 mg/kg dosage of compound (qd (x 3), for days 1, 4, 7)", "assay_type": "functional", "details": "Mus musculus", "in_short": "as §1"}, "L1210 [13]": {"tested_on": "L1210", "assay": "Antitumor activity expressed as life span was determined against inoculated L1210 leukemia cells (1*10e6) in mice by 110 mg/kg dosage of compound (qd (x 3), for days 1, 4, 7)", "assay_type": "functional, Mus musculus", "in_short": "as §2"}, "B16 melanoma (mouse) [14]": {"tested_on": "B16 melanoma (mouse)", "assay": "Antitumor activity expressed percentage increase in life span was determined against inoculated B16 melanoma in mice by 11.3 mg/kg dosage of compound (qd3hx8), for days 1,4,7,10"}, "L1210 [15]": {"tested_on": "L1210", "assay": "Antitumor activity expressed as life span was determined against inoculated L1210 leukemia cells (1*10e5) in mice by 22.5 mg/kg dosage of compound (qd (x 3), for days 1, 4, 7,10,13,16)", "assay_type": "functional, Mus musculus", "in_short": "as §2"}, "L1210 [16]": {"tested_on": "L1210", "assay": "Antitumor activity expressed as life span was determined against inoculated L1210 leukemia cells (1*10e6) in mice by 110 mg/kg dosage of compound (qd (x 3), for days 1- 7)", "assay_type": "functional, Mus musculus", "in_short": "as §2"}, "L1210 [17]": {"tested_on": "L1210", "assay": "Antitumor activity expressed percentage increase in life span was determined against inoculated L1210 leukemia cells (1*10e6) in mice by 30 mg/kg dosage of compound (qd (x 3), for days 1- 7)", "assay_type": "functional", "details": "Mus musculus", "in_short": "as §1"}, "L1210 [18]": {"tested_on": "L1210", "assay": "Antitumor activity expressed percentage increase in life span was determined against inoculated L1210 leukemia cells (1*10e6) in mice by 90 mg/kg dosage of compound (qd (x 3), for days 1, 4, 7)", "assay_type": "functional", "details": "Mus musculus", "in_short": "(§3)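 Female mice of about 18 g (BDF1, DBA/2 or C57Bl/6 stocks used) were inoculated intraperitoneally with 1 × 10^6 L1210 cells. Freshly prepared drug was given once daily from about 24 h after inoculation at 0.01 mL/g, with the dose stated per injection. Controls received 0.154 M NaCl, and groups held 6 mice. %ILS was taken from mean survival, with mice alive at 60 days or more counted as 60 days.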"}, "L1210 [19]": {"tested_on": "L1210", "assay": "Antitumor activity expressed percentage increase in life span was determined against inoculated L1210 leukemia cells (1*10e6) in mice by 5.6 mg/kg dosage of compound (qd (x 3), for days 1, 4, 7)", "assay_type": "functional", "details": "Mus musculus", "in_short": "as §1"}, "L1210 [20]": {"tested_on": "L1210", "assay": "Antitumor activity expressed percentage increase in life span was determined against inoculated L1210 leukemia cells (1*10e6) in mice by 11.3 mg/kg dosage of compound (qd (x 3), for days 1, 4, 7,10,13,16)", "assay_type": "functional", "details": "Mus musculus", "in_short": "as §1"}, "L1210 [21]": {"tested_on": "L1210", "assay": "Antitumor activity expressed percentage increase in life span was determined against inoculated L1210 leukemia cells (1*10e6) in mice by 70 mg/kg dosage of compound (qd (x 3), for days 1-7)", "assay_type": "functional", "details": "Mus musculus", "in_short": "as §3"}, "B16 melanoma (mouse) [22]": {"tested_on": "B16 melanoma (mouse)", "assay": "Antitumor activity expressed percentage increase in life span was determined against inoculated B16 melanoma in mice by 22.5 mg/kg dosage of compound (qd3hx8), for days 1,4,7,10"}, "L1210 [23]": {"tested_on": "L1210", "assay": "Antitumor activity expressed percentage increase in life span was determined against inoculated L1210 leukemia cells (1*10e6) in mice by 22.5 mg/kg dosage of compound (qd (x 3), for days 1, 4, 7)", "assay_type": "functional", "details": "Mus musculus", "in_short": "as §1"}, "L1210 [24]": {"tested_on": "L1210", "assay": "Antitumor activity expressed as life span was determined against inoculated L1210 leukemia cells (1*10e6) in mice by 70 mg/kg dosage of compound (qd (x 3), for days 1- 7)", "assay_type": "functional, Mus musculus", "in_short": "as §2"}}}
{"compound": "Nc1nc(Br)nc2c1ncn2[C@H]1C[C@H](O)[C@@H](CO)O1", "values": [{"measurement": "ILS at 110 mg/kg", "setting": "L1210 [1]", "result": 29, "unit": "%"}, {"measurement": "ILS at 11.3 mg/kg", "setting": "L1210 [2]", "result": 128, "unit": "%"}, {"measurement": "Life span", "setting": "M5076", "result": 46.41, "unit": "days"}, {"measurement": "Life span", "setting": "L1210 [3]", "result": 7.67, "unit": "days"}, {"measurement": "Life span", "setting": "L1210 [4]", "result": 5, "unit": "days"}, {"measurement": "Life span", "setting": "L1210 [5]", "result": 8, "unit": "days"}, {"measurement": "Life span", "setting": "L1210 [6]", "result": 23.75, "unit": "days"}, {"measurement": "Life span", "setting": "L1210 [7]", "result": 6.5, "unit": "days"}, {"measurement": "Life span", "setting": "L1210 [8]", "result": 37.92, "unit": "days"}, {"measurement": "ILS at 140 mg/kg", "setting": "L1210 [9]", "result": 26, "unit": "%"}, {"measurement": "ILS at 22.5 mg/kg", "setting": "L1210 [10]", "result": 153, "unit": "%"}, {"measurement": "Life span", "setting": "L1210 [11]", "result": 14, "unit": "days"}, {"measurement": "ILS at 45 mg/kg", "setting": "L1210 [12]", "result": 113, "unit": "%"}, {"measurement": "Life span", "setting": "L1210 [13]", "result": 8.17, "unit": "days"}, {"measurement": "ILS at 11.3 mg/kg", "setting": "B16 melanoma (mouse) [14]", "result": 66, "unit": "%"}, {"measurement": "Life span", "setting": "L1210 [15]", "result": 20.67, "unit": "days"}, {"measurement": "Life span", "setting": "L1210 [16]", "result": 4.17, "unit": "days"}, {"measurement": "ILS at 30 mg/kg", "setting": "L1210 [17]", "result": 21, "unit": "%"}, {"measurement": "ILS at 90 mg/kg", "setting": "L1210 [18]", "result": 11, "unit": "%"}, {"measurement": "ILS at 5.6 mg/kg", "setting": "L1210 [19]", "result": 75, "unit": "%"}, {"measurement": "ILS at 11.3 mg/kg", "setting": "L1210 [20]", "result": 86, "unit": "%"}, {"measurement": "ILS at 70 mg/kg", "setting": "L1210 [21]", "result": 11, "unit": "%"}, {"measurement": "ILS at 22.5 mg/kg", "setting": "B16 melanoma (mouse) [22]", "result": 50, "unit": "%"}, {"measurement": "ILS at 22.5 mg/kg", "setting": "L1210 [23]", "result": 137, "unit": "%"}, {"measurement": "Life span", "setting": "L1210 [24]", "result": 7, "unit": "days"}]}
